Test results: PMC4079330 (Journal of Medicinal Chemistry, 2014)

Assays:
Assay type in all cases: cell-based
[1] = system: iNOS (NOS2) mRNA in RAW 264.7 cells; assay: Quantitative RT-PCR of iNOS mRNA, LPS; settings: 20 ng/mL LPS, 20 h, maximal decrease over tested concentrations
Procedure, shortened: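 Quantitative real-time PCR for iNOS mRNA in RAW 264.7 cells co-incubated with 20 ng/mL LPS and a range of test compound concentrations for 20 h. Values expressed as fold change, with ligand-induced cells set to 1. Three biological replicates, each in technical duplicate, were averaged, with standard deviation as error.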

[2] = system: NF-κB activation through TLR4 in HEK 293T cells; assay: SEAP reporter assay, LPS; settings: 20 ng/mL LPS, concentrations up to 100 μM
[3] = system: RAW 264.7 cells; assay: WST1 cell viability assay; settings: concentrations up to 100 μM
Procedure, shortened: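 Viability was read at every concentration tested in the NO assay, in RAW 264.7 cells given 20 ng/mL LPS plus a range of test compound concentrations. LC50 was taken as the concentration giving 50% cell viability. Test compound purity was above 95% by 1H NMR.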

[4] = system: NF-κB signaling through tumor necrosis factor receptor (TNFR) in HEK 293T cells; assay: SEAP reporter assay, TNF-α; settings: 50 ng/mL TNF-α
[5] = system: NF-κB activation through TLR3 in HEK 293T cells; assay: SEAP reporter assay, Poly I:C; settings: 2.5 μg/mL Poly I:C, concentrations up to 100 μM
[6] = system: iNOS protein in RAW 264.7 cells; assay: Western blot of iNOS protein; settings: 20 ng/mL LPS, normalized to GAPDH
[7] = system: TNF-α in RAW 264.7 cells; assay: TNF-α ELISA; settings: supernatant from nitric oxide plates

## CC(C)(C)OC(=O)N(Cc1ccco1)C(=O)c1ccc(CN2C(=O)c3ccccc3S2(=O)=O)cc1 [compound 103, tert-butyl N-(furan-2-ylmethyl)-N-{4-[(1,1,3-trioxo-2,3-dihydro-1λ^6,2-benzothiazol-2-yl)methyl]benzoyl}carbamate]
[1]
  decrease of iNOS mRNA: up to 67%
[2]
  NF-κB activation (SEAP): did not down-regulate NF-κB activation
[3]
  cytotoxicity: no cytotoxicity
[4]
  NF-κB signaling (SEAP): unaffected
[5]
  NF-κB activation (SEAP): did not down-regulate NF-κB activation
[6]
  iNOS protein expression: reduces iNOS protein expression in a dose-dependent fashion
[7]
  TNF-α cytokine levels: no change in TNF-α cytokine levels
